Consider 18 molecules from ChEMBL document CHEMBL3608281, “Synthesis and biological evaluation of novel 3,9-substituted β-carboline derivatives as anticancer agents” (Bioorg Med Chem Lett, 2015).

One assay has as its system SK-OV-3. Description: Cytotoxicity against human SKOV3 cells incubated for 48 hrs by MTT assay. It is filed as functional, cell-based. The note with it: SK-OV-3, 48 h. In short, it runs like this:
(§1)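 Human tumour lines (HL-60 leukemia, Hep3B liver, H460 lung, A498 renal, COLO205 colon, 2774 and SK-OV-3 ovarian) and normal Detroit 551 skin fibroblasts were exposed to a range of concentrations for 48 h. IC50 is the concentration giving 50% proliferation inhibition, as the mean of three independent determinations.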
(Tetrazolium assays rely on reduction of a dye to a coloured formazan, in cell work by metabolically active cells.)

In a further assay the test system is A498. Description: Cytotoxicity against human A498 cells incubated for 48 hrs by MTT assay. It is filed as functional, cell-based. As to conditions: A498, 48 h.
A short description of assay [1]: Cytotoxicity against human 2774 cells incubated for 48 hrs by MTT assay. It counts as functional, cell-based. Put shortly: as §1
The next assay deals with COLO 205. The assay can be described thus: Cytotoxicity against human COLO205 cells incubated for 48 hrs by MTT assay. It counts as functional, cell-based. As to conditions: COLO 205, 48 h. In short, it runs like this: as §1
A short description of assay [2]: Cytotoxicity against human Hep3B cells incubated for 48 hrs by MTT assay. It counts as functional, cell-based, Hep 3B2. In short, it runs like this: as §1
Another assay concerns Detroit 551. Description: Cytotoxicity against human Detroit 551 cells incubated for 48 hrs by MTT assay. It counts as cell-based. As to conditions: Detroit 551, 48 h. In short, it runs like this:
as §1

Assay [3] can be described thus: Cytotoxicity against human H460 cells incubated for 48 hrs by MTT assay. It counts as functional, cell-based. As to conditions: NCI-H460, 48 h. In short, it runs like this:
as §1

A further assay deals with HL-60. Description: Cytotoxicity against human HL60 cells incubated for 48 hrs by MTT assay. As to conditions: HL-60, 48 h. It is filed as functional, cell-based. Put shortly: as §1

Where only a bound is given, the exact number is not on record here.

For `CCOC(=O)c1cc2c3ccccc3n(Cc3cccc(OC)c3)c2cn1`, the IC50 (commonly the point on the concentration scale where inhibition reaches its midpoint) with SK-OV-3 is more than 100 µM; with A498 it was 21.6 µM; in assay [1] it was more than 100 µM; with COLO 205 it was 26.7 µM.
As for `CCOC(=O)c1cc2c3ccccc3n(Cc3ccccc3)c2cn1`, the IC50 in assay [2] was more than 100 µM; in the assay on Detroit 551, 50 µM; in the assay on SK-OV-3 it was 3 µM; in the assay on A498, 48.2 µM; in assay [3], more than 100 µM; in assay [1], 26.8 µM. Also, the IC50 in the assay on COLO 205 and in the assay with HL-60 was more than 100 µM throughout.
Take `CCOC(=O)c1cc2c3ccccc3n(Cc3cc(OC)c(OC)c(OC)c3)c2cn1`: the IC50 (in assay [2]; in the assay on Detroit 551; in the assay on SK-OV-3; in the assay with A498; in assay [3]; in assay [1]) was more than 100 µM each time. Also, the results for the IC50 in the assay with COLO 205 and in the assay with HL-60 were more than 100 µM and 21.9 µM, respectively.
Take `O=C(O)c1cc2c3ccccc3n(Cc3ccc(F)cc3)c2cn1`: the IC50 in the assay on SK-OV-3 was determined as 27.7 µM; with A498, 7.6 µM; in assay [1] it was 23.5 µM; in the assay with COLO 205, 33.5 µM.
For `CCOC(=O)c1cc2c3ccccc3n(Cc3ccncc3)c2cn1` the same measures were more than 100 µM, more than 100 µM, more than 100 µM and more than 100 µM.
On to `CCOC(=O)c1cc2c3ccccc3n(Cc3ccc(F)cc3)c2cn1`, for which the IC50 in assay [2] was more than 100 µM; in the assay on Detroit 551, more than 100 µM; in the assay on SK-OV-3, more than 100 µM; in the assay with A498, 50.4 µM; in assay [3] it was more than 100 µM; in assay [1], more than 100 µM. Also, the IC50 in the assay on COLO 205 and in the assay on HL-60 was more than 100 µM in each case.
Consider `CCOC(=O)c1cc2c3ccccc3n(Cc3ccccn3)c2cn1`, for which the IC50 in assay [2] was more than 100 µM; in the assay on Detroit 551 it was more than 100 µM; in the assay on A498, 46.3 µM; in assay [3], more than 100 µM; in the assay on COLO 205, 38.7 µM; in the assay with HL-60, more than 100 µM.
On to `CCOC(=O)c1cc2c3ccccc3n(Cc3ccccc3OC)c2cn1`, for which the IC50 in assay [2] is 8.9 µM; with Detroit 551 it was more than 100 µM; in the assay on SK-OV-3, more than 100 µM; in the assay on A498, 41.3 µM; in assay [3], more than 100 µM; in assay [1], more than 100 µM. Further, the 50% inhibitory concentration (IC50) in the assay on COLO 205 is more than 100 µM; in the assay on HL-60 it was 3.9 µM.
With `OCc1cc2c3ccccc3nc-2c[nH]1`, the IC50 (in assay [2]; in the assay with Detroit 551; with SK-OV-3; with A498; in assay [3]; in assay [1]) was more than 100 µM each time. Further, the IC50 with COLO 205 and with HL-60 was more than 100 µM throughout.
Turning to `CCOC(=O)c1cc2c3ccccc3n(Cc3cc(OC)cc(OC)c3)c2cn1`, the IC50 in assay [2] is more than 100 µM; in the assay with Detroit 551, more than 100 µM; in the assay with SK-OV-3, 24.4 µM; in the assay on A498, more than 100 µM; in assay [3] it was more than 100 µM; in assay [1], more than 100 µM. For the same molecule, the IC50 in the assay on COLO 205 and in the assay with HL-60 was more than 100 µM throughout.
Take `O=C(O)c1cc2c3ccccc3n(Cc3ccc(Cl)cc3)c2cn1`: the IC50 in assay [2] turned out to be 1.2 µM; in the assay on A498 it was 9.9 µM; in assay [3], 15.1 µM; with COLO 205, 26.5 µM; in the assay with HL-60 it was 3.9 µM.
Regarding `O=C(O)c1cc2c3ccccc3nc-2c[nH]1`, the IC50 in assay [2] was 75 µM; in the assay on Detroit 551, more than 100 µM; in the assay with SK-OV-3, more than 100 µM; in the assay on A498 it was more than 100 µM; in assay [3], 70.5 µM; in assay [1], more than 100 µM. Further, the IC50 is 49.6 µM in the assay with COLO 205 and 75 µM with HL-60.
In the case of `CCOC(=O)c1cc2c3ccccc3n(Cc3ccc(Cl)cc3)c2cn1`, the IC50 in assay [2] was more than 100 µM; with Detroit 551 it was more than 100 µM; in the assay on SK-OV-3 it was 2.9 µM; in the assay on A498, more than 100 µM; in assay [3], more than 100 µM; in assay [1], 16.4 µM. The IC50 in the assay on COLO 205 and in the assay on HL-60 was more than 100 µM throughout.
`CCOC(=O)c1cc2c3ccccc3n(Cc3cccnc3)c2cn1`: the half-maximal inhibitory concentration (IC50) (in assay [2]; in the assay with Detroit 551; with SK-OV-3; with A498; in assay [3]; in assay [1]) was more than 100 µM in each case. Besides, the IC50 with COLO 205 and in the assay on HL-60 was more than 100 µM each time.
As to `CCOC(=O)c1cc2c3ccccc3n(Cc3ccc(OC)cc3)c2cn1`, the IC50 in assay [2] was 50 µM; in the assay on Detroit 551 it was 50 µM; in the assay with SK-OV-3 it was more than 100 µM; with A498 it was 38.5 µM; in assay [3], 50 µM; in assay [1], more than 100 µM. In addition, the IC50 in the assay on COLO 205 was 36.9 µM; with HL-60, 39 µM.
For `O=C(O)c1cc2c3ccccc3n(Cc3ccccc3)c2cn1`, the IC50 was 4.4 µM in assay [2]; 9.2 µM with A498; 18.5 µM in assay [3]; 31 µM in the assay on COLO 205; 5 µM with HL-60.
As to `CCOC(=O)c1cc2c(cn1)[nH]c1ccccc12`, the IC50 (in assay [2]; with Detroit 551; with SK-OV-3; in the assay with A498; in assay [3]; in assay [1]) was more than 100 µM in each case. Also, the half-maximal inhibitory concentration (IC50) with COLO 205 and with HL-60 was more than 100 µM throughout.
For `O=C(O)C1Cc2c([nH]c3ccccc23)CN1` (centres undefined), the IC50 (in the assay with A498; in assay [3]; with COLO 205) was more than 50 µM each time.
